Sampled rows, rich in hits. Any-hit rate of the full collection: about 2.4%.
HSV replic up – enhancers of HSV replication in host cells, fold increase, host cell viability. HSV replication augmentation in cells. maximum fold increase. 220,000 tested, 0.005% active. AID 1956, 2009; in the data active = maximum fold increase above about 1.5; inconclusive = no clear call, values can overlap the other calls; tested in PC3 cells
MT stabilizer – microtubule stabilizers in HeLa cells, primary screen, imaging, high-content imaging | % tubulin-high responders, % at 10 µM | HeLa tubulin immunostaining HCS, 24 h; share of cells brighter than vehicle mean+2SD | 200,000 tested, 0.83% active;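 active = plate Z-score above 3 for both tubulin-high and condensed-nucleus cell shares, with cell loss under 80%, at 10 µM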;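 note: anti alpha tubulin signal scored within the nucleus-defined area of each cell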
Insulin prom inh – inhibitors of insulin promoter-driven GFP, primary screen, imaging, TRM-6 cells (human fetal islet line), eGFP reporter, cell count; reporter expression induced with tamoxifen; inhibition, % at 2 µM; 130,000 tested, 0.9% active; AID 1273, 2008;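 active = inhibition above the mean plus 3 SD, with well images judged a real hit on visual review, cut at about 60% in these data, passing the limit was not always enough; inconclusive = inhibition over the cutoff but images rejected on review; inactive = inhibition not above the cutoff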
ROMK primary – ROMK potassium channel modulators, primary screen, cell-based, thallium flux, MLSMR library; ATP-sensitive inward rectifier potassium channel 1 (Homo sapiens), P48048; Tet-inducible ROMK, thallium flux fluorescence; actives lie on both sides; B-score at 10 µM; 130,000 tested, 2% active; AID 1918, 2009;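 active = signal ratio slope over the read window, or its plate-corrected B-score, at least 3 SD from the plate mean, either direction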;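 note: B-score of the F/F0 ratio slope over 7 to 12 s after thallium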
Target sequence (P48048 whole entry, looked up): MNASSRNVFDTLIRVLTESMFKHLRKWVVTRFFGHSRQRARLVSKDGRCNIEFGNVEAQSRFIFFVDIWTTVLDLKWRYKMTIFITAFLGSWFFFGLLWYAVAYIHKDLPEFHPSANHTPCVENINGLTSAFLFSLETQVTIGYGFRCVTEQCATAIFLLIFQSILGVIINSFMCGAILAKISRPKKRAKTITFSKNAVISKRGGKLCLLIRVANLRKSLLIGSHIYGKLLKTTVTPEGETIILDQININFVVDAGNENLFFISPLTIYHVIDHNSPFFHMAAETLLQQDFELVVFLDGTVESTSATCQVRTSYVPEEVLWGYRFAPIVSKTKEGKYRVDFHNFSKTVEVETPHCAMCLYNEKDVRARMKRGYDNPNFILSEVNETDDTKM
bCat nuc transl – modulators of beta-catenin nuclear translocation, primary screen, imaging, HeLa cells, immunofluorescence, high-content. 190,000 tested, 0.3% active. nuclear translocation activity, % at 5 µM. AID 1665, 2009;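 active = nuclear translocation activity above 50% at 5 µM, with a well cell count of 50 or more; inconclusive = wells under 50 cells across six images, flagged as toxic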;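 note: per-cell ratio of nuclear to cytoplasmic median beta-catenin stain intensity; plate controls were DMSO negative control for no effect and GSK-3 inhibitor IX positive control for full effect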
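assay system = human HeLa cells, endogenous beta-catenin | times = compound treatment 24 h, 37°C, 5% CO2 | detection = Anti-beta-catenin immunofluorescence on PFA-fixed, Triton-permeabilized cells, DAPI nuclei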
ROMK hit retest – ROMK channel modulator hit retest, confirmation, cell-based, thallium flux, duplicate, resupplied hits; fluorescence ratio; stronger effect = lower value; shares compounds with ROMK primary; normalized thallium flux (F/F0 slope) at 10 µM; AID 1917, 2009; 3,000 tested, 54% active;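 active = Flux at 10 µM at least 3 SD below or above vehicle control mean in one or both replicates; inconclusive = no clear call, values can overlap the other calls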
* marks the source's active call; other numbers are inactive results; i = inactive; u = inconclusive; x = no result given.

SMILES | HSV replic up | MT stabilizer | Insulin prom inh | ROMK primary | bCat nuc transl | ROMK hit retest
COC(=O)COc1ccc(NS(=O)(=O)c2cccc([N+](=O)[O-])c2)cc1 | i | 3 | x | 0.77 | 5 | x
Cn1ncc2c(N3CCC(Cc4ccccc4)CC3)ncnc21 | i | 5 | x | 0.49 | 1 | x
CCOC(=O)c1[nH]c(C)c(C(=O)OCC)c1C | i | 3 | x | x | x | x
Cc1cc(C)n(CC(=O)N2CCCC(C(=O)c3cccc(OC(C)C)c3)C2)n1 (stereo unspecified) | i | 5 | x | -0.18 | 3 | x
Cc1oc(-c2ccccc2F)nc1CN1CCC(C(=O)NCc2ccco2)CC1 | i | 6 | x | -0.82 | 2 | x
CC(=O)Nc1cc2c(cc1C(=O)C(C)C)OCCO2 | i | 3 | 62 | x | -2 | x
Cc1ccc(/C=N/NC(=O)c2ccccc2OCc2cccc(Br)c2)o1 | i | 2 | x | -2.1 | 0 | x
CCOC(=O)c1cnc2c(cnn2C)c1NCCCn1ccnc1 | i | 4 | x | -2.9* | -5 | 0.073
CC(C)n1nnnc1-c1cccc(Cl)c1 | i | 2 | 48 | x | -1 | x
O=C(Cn1cnc2ccccc21)N/N=C/c1ccccc1[N+](=O)[O-] | i | 5 | x | x | -1 | x
Cc1cccc(C)c1OCC(O)CNS(=O)(=O)c1ccccc1C(=O)N1CCCCC1 (stereo unspecified) | i | 4 | -114 | -1.8 | 0 | 0.075
CCN(CC)S(=O)(=O)c1ccc(OC)c(NC(=O)CSc2cc(C)ccc2C)c1 | i | 5 | -11 | -3.2* | 2 | 0.057*
BrC(/C=N/N1CCN(Cc2ccccc2)CC1)=C/c1ccccc1 | i | x | x | x | 1 | x
Cc1ccc(-n2c(-c3ccc(Br)cc3)c[n+]3c2CCc2ccc4cccnc4c2-3)cc1 | i | 5 | -16 | x | 0 | 0.034*
CC(C)C(c1nnnn1Cc1ccc(F)cc1)N1CCN(C2CCCC2)CC1 (stereo unspecified) | i | 2 | x | -4.6* | 0 | 0.059*
CC(=O)NCCCc1nc2ccccc2n1Cc1c(F)cccc1Cl | i | x | x | x | 1 | x
Cc1ccnc(NC(c2ccccc2O)c2oc(CO)cc(=O)c2O)c1 (stereo unspecified) | i | 2 | -14 | -0.15 | -4 | x
COc1ccc(OCC(O)CN2CCN(c3ccccc3)CC2)cc1 (stereo unspecified) | i | 1 | x | -0.34 | -4 | x
O=C(Nc1ccccc1)/C(=C/c1cccnc1)NC(=O)c1ccco1 | i | 3 | 33 | x | -1 | x
CC(CCCCC(=O)Nc1ccc(C(F)(F)F)cc1)NCCc1cnc[nH]1 (stereo unspecified) | i | x | x | x | -1 | x
CC(=O)c1ccc(N=C2SCCCN2C(=O)C2CCCC2)cc1 | i | 3 | 55 | 0.12 | 0 | x
C#CCNC(=O)C1=C[C@H](C)C[C@H](OCc2ccc(CO)cc2)O1 | i | x | x | x | x | x
CCNc1nnc(-c2ccc(C)cc2)o1 | i | 2 | 0 | x | 0 | x
CN(/C=C/C(=C/C=[N+](C)c1ccccc1)OCCCS(=O)(=O)[O-])c1ccccc1 | u | 4 | 0 | -3.5* | -2 | 0.056*
CCc1cc(SC#N)cc(CC)c1NC(=O)CCl | i | 6 | 0 | -3.6* | 1 | 0.047*
SMILES | HSV replic up | MT stabilizer | Insulin prom inh | ROMK primary | bCat nuc transl | ROMK hit retest
Cc1cc(C)c2c(NC(=O)CCl)nn(C)c2n1 | i | 6 | 39 | 0.27 | 0 | x
O=C(O)c1cccc(N/N=C/c2cc(Br)cc(Br)c2O)c1 | i | 4 | -31 | -0.0062 | -1 | x
CC1=C(C(=O)OCc2ccccc2)C(c2ccccc2OS(=O)(=O)c2ccc([N+](=O)[O-])cc2)NC(=O)N1CCCC(=O)O (stereo unspecified) | i | x | x | x | x | x
COC(=O)c1cc(COc2ccc3c(c2)oc(=O)c2ccccc23)c(C)o1 | i | 3 | -6 | x | -2 | x
COc1ccc(S(=O)(=O)Nc2nnc(Cc3ccc(OC)c(OC)c3)s2)cc1 | i | 2 | x | 0.63 | 0 | x
N#Cc1c(-c2ccccc2)nc(-c2ccccc2)nc1N1CCOCC1 | i | 2 | 29 | -1.8 | -2 | x
Cc1cnccc1CN(C)Cc1cn(C)nc1-c1cccc(Cl)c1 | i | 1 | -24 | -0.015 | 1 | x
Cc1ccc(SCC(=O)N2N=CCC2c2ccccc2)cc1 (stereo unspecified) | i | 3 | 5 | -2.1 | 2 | x
COc1ccc(N=C2O/C(=C/c3sc(=S)n(CC4CCCO4)c3O)N=C2C#N)cc1 (stereo unspecified) | i | x | x | x | -4 | 0.055*
Cc1cc(NC(=O)CSCC(=O)N(c2cccc(Cl)c2)C(C(=O)NC2CCCCC2)c2ccc(O)c(O)c2)no1 (stereo unspecified) | i | 1 | -29 | -4.8* | -2 | 0.056*
COc1ccccc1OCC(O)Cn1c(=N)n(Cc2ccccc2)c2ccccc21 (stereo unspecified) | i | 3 | -278 | -7.8* | x | 0.048*
Cc1nn(CCCC(=O)N2CCN(c3ccc(F)cc3)CC2)c(C)c1[N+](=O)[O-] | i | 4 | -100 | -6* | -2 | 0.054*
COc1ccccc1CN1C[C@@H]2C[C@@H](C3=Cc4cc(Cl)ccc4OC3)N3CCC[C@@]23C1=O | i | 2 | x | -3.2* | 0 | 0.065*
COc1ccc(-c2ccnc(-c3ccc(O)cc3)n2)cc1 | i | 12 | x | 3.2* | 64* | 0.086
CC(C)Cn1cc(C(=O)NC2CCN(Cc3ccccc3)CC2)c2c3ccccc3n(C)c2c1=O | x | 5 | x | -2.2* | 0 | 0.068*
O=C1c2cccc3c([N+](=O)[O-])ccc(c23)C(=O)N1c1ccc(Cl)cn1 | x | 60 | x | -3.7* | 1 | 0.048*
COc1ccc(C(=O)NCc2nnc(SCC(=O)Nc3ccccc3OC)n2C)cc1 | i | 4 | x | -0.4 | 0 | x
Cc1ccc(-n2cccn2)c(CN2CCC(CO)(CCc3ccccc3)CC2)c1 | i | 7 | x | -3.3* | 1 | 0.061*
COc1ccccc1-c1cc(C(=O)NCCc2ccccc2)no1 | i | 21* | -38 | 3.5* | x | 0.076
COc1ccc(C(=O)NCCSC2CCCCC2)cc1 | i | 1 | -7 | -2.2* | -2 | u
CC(=O)/C=C(\C)Nc1c(C)n(C)n(-c2ccccc2)c1=O | i | 2 | -21 | 1.8* | 0 | u
Cc1ccccc1OCC(O)Cn1c(=N)n(Cc2ccccc2)c2ccccc21 (stereo unspecified) | i | x | x | -4.6* | 1 | 0.05*
O=C1NC(=S)S/C1=C\c1coc2ccc(O)cc2c1=O | i | x | x | x | 1 | 0.032*
CCOC(=O)c1cnc(SC)nc1Oc1cccc(NC(=O)c2ccc(Cl)cc2)c1 | i | 3 | 55 | -0.29 | -2 | x
O=C(N/C(=C/c1cccs1)C(=O)N1CCOCC1)c1ccccc1 | i | 2 | -7 | -0.42 | -2 | x
NC(=O)C1CCN(C2=C(Cl)C(=O)c3ccccc3C2=O)CC1 | i | 1 | 7 | x | x | 0.053*
CNC(=O)COC(=O)[C@@H](Nc1ccc(S(=O)(=O)N2CCOCC2)cc1[N+](=O)[O-])C(C)C | i | 4 | 38 | 0.08 | 3 | x

Screens (PubChem)
